Source: ChEMBL document CHEMBL1121608, “Modification of the 5' position of purine nucleosides. 2. Synthesis and some cardiovascular properties of adenosine-5'-(N-substituted)carboxamides” (J Med Chem, 1980)

What was measured:
Canis familiaris [1] = assay: Total time in minutes elapsed from the initiation of the change until return to the pretest value of blood pressure in coronary sinus of anesthetized dog at intravenous dosage of 10 mg/kg; type: functional, Canis lupus familiaris
Canis familiaris [2] = assay: Total time in minutes elapsed from the initiation of the change until return to the pretest value of heart rate in coronary sinus of anesthetized dog at intravenous dosage of 10 mg/kg; type: functional, Canis lupus familiaris
Canis familiaris [3] = assay: Total time in minutes elapsed from the initiation of the change until return to the pretest value of oxygen partial pressure in coronary sinus of anesthetized dog at intravenous dosage of 10 mg/kg; type: functional, Canis lupus familiaris
How it was run: (§1)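 Open-chest anesthetized dogs given compound by intravenous injection. Coronary sinus PO2 was monitored, and duration was the total time in minutes from the onset of the change until return to the pretest value.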

Canis familiaris [4] = assay: Tested for the percent increase in aortic blood pressure (BP) in open chest anesthetized dog at intravenous dosage of 10.00 mg/kg; type: functional, Canis lupus familiaris, Artery
How it was run: (§2)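 Open-chest anesthetized dogs, compound given iv at the stated dose. Aortic blood pressure is reported as the change from the control (pre-dose) value. Other set-up follows the group's earlier cardiovascular protocol.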

Canis familiaris [5] = assay: Tested for percent increase in coronary sinus partial pressure of oxygen (PO2) in open chest anesthetized dog at intravenous dosage of 10.00 mg/kg; type: functional, Canis lupus familiaris
[6] = Lethal dose in mice after intraperitoneal administration; type: toxicity, organism-based; details: mouse, in vivo, ip
How it was run: (§3)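 Male and female mice, three per dose group, were given the compound by the stated route in increments of 0.5 log doses. The LD50 was estimated as an approximate value.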

[7] = Lethal dose in mice after peroral administration; type: toxicity, organism-based; details: mouse, in vivo, po; how it was run: as §3
Canis familiaris [8] = assay: Total time in minutes elapsed from the initiation of the change until return to the pretest value of blood pressure in coronary sinus of anesthetized dog at intravenous dosage of 0.01 mg/kg; type: functional, Canis lupus familiaris
Canis familiaris [9] = assay: Total time in minutes elapsed from the initiation of the change until return to the pretest value of heart rate in coronary sinus of anesthetized dog at intravenous dosage of 0.01 mg/kg; type: functional, Canis lupus familiaris
Canis familiaris [10] = assay: Total time in minutes elapsed from the initiation of the change until return to the pretest value of oxygen partial pressure in coronary sinus of anesthetized dog at intravenous dosage of 0.01 mg/kg; type: functional, Canis lupus familiaris
Canis familiaris [11] = assay: Tested for percent increase in coronary sinus partial pressure of oxygen (PO2) in open chest anesthetized dog at intravenous dosage of 0.01 mg/kg; type: functional, Canis lupus familiaris
Canis familiaris [12] = assay: Tested for the percent increase in aortic blood pressure (BP) in open chest anesthetized dog at intravenous dosage of 0.01 mg/kg; type: functional, Canis lupus familiaris, Artery; how it was run: as §2
Canis familiaris [13] = assay: Total time in minutes elapsed from the initiation of the change until return to the pretest value of blood pressure in coronary sinus of anesthetized dog at intravenous dosage of 1 mg/kg; type: functional, Canis lupus familiaris
Canis familiaris [14] = assay: Total time in minutes elapsed from the initiation of the change until return to the pretest value of heart rate in coronary sinus of anesthetized dog at intravenous dosage of 1 mg/kg; type: functional, Canis lupus familiaris
Canis familiaris [15] = assay: Total time in minutes elapsed from the initiation of the change until return to the pretest value of oxygen partial pressure in coronary sinus of anesthetized dog at intravenous dosage of 1 mg/kg; type: functional, Canis lupus familiaris; how it was run: as §1
Canis familiaris [16] = assay: Tested for percent increase in coronary sinus partial pressure of oxygen (PO2) in open chest anesthetized dog at intravenous dosage of 1.00 mg/kg; type: functional, Canis lupus familiaris
Canis familiaris [17] = assay: Tested for the percent increase in aortic blood pressure (BP) in open chest anesthetized dog at intravenous dosage of 1.00 mg/kg; type: functional, Canis lupus familiaris, Artery; how it was run: as §2

| Compound | Duration (Canis familiaris [1]) [min] | Duration (Canis familiaris [2]) [min] | Duration (Canis familiaris [3]) [min] | BP (Canis familiaris [4]) [%] | PO2 (Canis familiaris [5]) [%] | LD50 [6] [mg/kg] | LD50 [7] [mg/kg] | Duration (Canis familiaris [8]) [min] | Duration (Canis familiaris [9]) [min] | Duration (Canis familiaris [10]) [min] | PO2 (Canis familiaris [11]) [%] | BP (Canis familiaris [12]) [%] | Duration (Canis familiaris [13]) [min] | Duration (Canis familiaris [14]) [min] | Duration (Canis familiaris [15]) [min] | PO2 (Canis familiaris [16]) [%] | BP (Canis familiaris [17]) [%] |
| --- | --- | --- | --- | --- | --- | --- | --- | --- | --- | --- | --- | --- | --- | --- | --- | --- | --- |
| CC1(C)OC2[C@@H](C(=O)NC3CC3)O[C@@H](n3cnc4c(N)ncnc43)[C@H]2O1 (stereo partly drawn) | 1 | 1 | 60 | 26 | 9 | > 300 | > 300 | – | – | – | – | – | – | – | – | – | – |
| CC(=O)OC1[C@@H](C(=O)NC2CC2)O[C@@H](n2cnc3c(N)ncnc32)[C@H]1OC(C)=O (stereo partly drawn) | – | – | – | – | – | 5 | 20 | 270 | 270 | 270 | 67 | 31 | – | – | – | – | – |
| Nc1ncnc2c1ncn2[C@@H]1O[C@H](C(=O)NC2CCC2)[C@@H](O)[C@H]1O | – | – | – | – | – | 2 | 5 | 90 | 48 | 90 | 79 | – | – | – | – | – | – |
| Nc1ncnc2c1ncn2[C@@H]1O[C@H](C(=O)NC2CC2)[C@@H](O)[C@H]1O | – | – | – | – | – | 2 | 5 | 150 | 150 | 150 | 136 | – | – | – | – | – | – |
| CCNC(=O)[C@H]1O[C@@H](n2cnc3c(N)ncnc32)[C@@H](OC(C)=O)C1OC(C)=O (stereo partly drawn) | – | – | – | – | – | 2 | 2 | 70 | 120 | 120 | 52 | 12 | – | – | – | – | – |
| C=CCNC(=O)[C@H]1O[C@@H](n2cnc3c(N)ncnc32)[C@H]2OC(C)(C)OC12 (stereo partly drawn) | – | – | – | – | – | > 1000 | > 1000 | – | – | – | – | – | 30 | 5 | 0 | 0 | 14 |
| CCNC(=O)[C@H]1O[C@@H](n2cnc3c(N)ncnc32)[C@H]2OC(C)(C)OC12 (stereo partly drawn) | 0 | 16 | 30 | 0 | 27 | – | – | – | – | – | – | – | – | – | – | – | – |
| CC(C)NC(=O)[C@H]1OC(n2cnc3c(N)ncnc32)[C@H](O)[C@@H]1O (stereo partly drawn) | – | – | – | – | – | 5 | 5 | 70 | 240 | 240 | 43 | – | – | – | – | – | – |
| CCCCCCNC(=O)[C@H]1OC(n2cnc3c(N)ncnc32)[C@H](O)[C@@H]1O (stereo partly drawn) | – | – | – | – | – | 200 | 500 | – | – | – | – | – | 0 | 6 | 40 | 100 | 0 |
| Nc1ncnc2c1ncn2C1O[C@H](C(=O)Nc2ccc(F)cc2)[C@@H](O)[C@H]1O (stereo partly drawn) | 0 | 0 | 20 | 0 | 30 | 500 | > 1000 | – | – | – | – | – | – | – | – | – | – |
| Nc1ncnc2c1ncn2C1O[C@H](C(=O)NCc2ccco2)[C@@H](O)[C@H]1O (stereo partly drawn) | – | – | – | – | – | – | – | – | – | – | – | – | 20 | 20 | 20 | 22 | 1 |
| Cc1cccc(C)c1NC(=O)[C@H]1OC(n2cnc3c(N)ncnc32)[C@H](O)[C@@H]1O (stereo partly drawn) | 30 | 5 | 30 | 13 | 15 | > 1000 | > 1000 | – | – | – | – | – | – | – | – | – | – |
| CCOC(=O)CNC(=O)[C@H]1OC(n2cnc3c(N)ncnc32)[C@H](O)[C@@H]1O (stereo partly drawn) | 30 | 11 | 30 | 6 | 9 | > 300 | > 300 | – | – | – | – | – | – | – | – | – | – |
| C=CCN(CC=C)C(=O)[C@H]1OC(n2cnc3c(N)ncnc32)[C@H](O)[C@@H]1O (stereo partly drawn) | – | – | – | – | – | > 300 | > 300 | – | – | – | – | – | 0 | 0 | 40 | 66 | 0 |
| CCC(=O)c1ccccc1NC(=O)[C@H]1OC(n2cnc3c(N)ncnc32)[C@H](O)[C@@H]1O (stereo partly drawn) | 40 | 40 | 16 | 5 | 39 | > 1000 | > 1000 | – | – | – | – | – | – | – | – | – | – |
| Nc1ncnc2c1ncn2C1O[C@H](C(=O)N2CCCCC2)[C@@H](O)[C@H]1O (stereo partly drawn) | 20 | 30 | 8 | 7 | 52 | > 1000 | > 1000 | – | – | – | – | – | – | – | – | – | – |
| Nc1ncnc2c1ncn2C1O[C@H](C(=O)Nc2ccccc2)[C@@H](O)[C@H]1O (stereo partly drawn) | – | – | – | – | – | > 1000 | > 1000 | – | – | – | – | – | 0 | 7 | 120 | 127 | 0 |
| C=CCNC(=O)[C@H]1OC(n2cnc3c(N)ncnc32)[C@H](O)[C@@H]1O (stereo partly drawn) | – | – | – | – | – | 200 | > 1000 | 0 | 0 | 20 | 129 | 0 | – | – | – | – | – |
| COc1ccccc1N1CCN(C(=O)[C@H]2OC(n3cnc4c(N)ncnc43)[C@H](O)[C@@H]2O)CC1 (stereo partly drawn) | 60 | 60 | 15 | 7 | 107 | > 300 | > 300 | – | – | – | – | – | – | – | – | – | – |
| Nc1ncnc2c1ncn2C1O[C@H](C(=O)N2CCOCC2)[C@@H](O)[C@H]1O (stereo partly drawn) | 0 | 0 | 0 | 0 | 0 | > 300 | > 300 | – | – | – | – | – | – | – | – | – | – |
| Cc1cccc(OCC(O)CNC(=O)[C@H]2OC(n3cnc4c(N)ncnc43)[C@H](O)[C@@H]2O)c1 (stereo partly drawn) | – | – | – | – | – | > 300 | > 300 | – | – | – | – | – | 30 | 1 | 7 | 42 | 3 |
| CN(C)CCNC(=O)[C@H]1OC(n2cnc3c(N)ncnc32)[C@H](O)[C@@H]1O (stereo partly drawn) | 15 | 15 | 2 | 5 | 13 | 20 | 500 | – | – | – | – | – | – | – | – | – | – |
| CCNC(=O)[C@H]1O[C@@H](n2cnc3c(N)ncnc32)[C@H](O)[C@@H]1O [NECA] | – | – | – | – | – | 0.5 | 5 | 120 | 345 | 345 | 250 | – | – | – | – | – | – |
